# STAT3 blocker = STAT3 signaling inhibition. U3A cells, IL-6 STAT3-luciferase reporter, luminescence; host cell line lacks STAT1. inhibition, % at 5.5 µM. 0.89% of 190,000 active. AID 862;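 active means inhibition above the mean inhibition across all screened compounds plus 3 SD, cut at about 44% in these data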
# STAT1 activator = activators of IFN-gamma induced STAT1 signaling | AID 932 | activation (% of control), % at 5.5 µM | NIH 3T3 STAT1-luciferase reporter, luminescence; 100% = IFN-gamma alone, no compound | 2.6% of 200,000 active;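 active means activation above the screen-wide mean activation plus 3 SD, cut at about 130% in these data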
# NF-kB neuron act = raises NF-kB expression in human neuronal cells | NF-kB reporter expression; hits give high values | fold change at 12.5 µM | 1.6% of 190,000 active; in the data active means fold change above about 3.3
# APP 5'UTR act = APP 5'UTR luciferase reporter activation. SH-SY5Y APP 5'UTR luciferase reporter, luminescence; zero percent = DMSO vehicle wells. activation, % at 2 µM. 1% of 190,000 active. AID 1276;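 active means activation above a set limit, based on mean plus 3 SD of controls, cut at about 140% in these data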
# STAT3 act = STAT3 signaling activation | U3A cells, IL-6 STAT3-luciferase reporter, luminescence; 100% = signal with IL-6 EC80 alone | activation (% of control), % at 5.6 µM | 0.91% of 190,000 active;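 active means activation above the screen-wide mean of compound activation plus 3 SD, cut at about 130% in these data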
#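 Test system: STAT3-luciferase reporter U3A cells; Detection: reporter luminescence signal; Times: 1 h compound pre-exposure, 6 h IL-6 stimulation, 37 °C; Benchmarks: IL-6-only high control; Also added: IL-6 stimulus at 33 ng/mL final.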
# STAT1 inh = inhibitors of IFN-gamma induced STAT1 signaling. inhibition, % at 5.5 µM. NIH 3T3 STAT1-luciferase reporter, luminescence. 0.35% of 200,000 active. AID 920;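 active means inhibition above a set limit, the mean inhibition across all tested compounds plus 3 SD, cut at about 34% in these data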
# STAT1 act conf = confirmation of STAT1 signaling activators; AID 1262; activation (% of control), % at 5.7 µM; 97% of 1,200 active; shares compounds with STAT1 activator; NIH 3T3 STAT1-luciferase reporter, IFN-gamma potentiation, luminescence; 100% = IFN-gamma EC80 alone, no compound;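 active means activation above a set limit carried over from the earlier primary STAT1 screen, cut at about 140% in these data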
# NFkB act = NF-kappaB activation in STAT1 activator counter-screen; shares compounds with STAT1 activator; HEK293T NF-kB luciferase reporter, TNF-alpha stimulated, luminescence; 100% = TNF-alpha with vehicle only; activation (% of control), % at 5.7 µM; 43% of 1,200 active;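 active means activation above the mean of solvent-only control wells plus 3 SD, set per campaign, cut at about 130% in these data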;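 further: TNF-alpha given at a submaximal dose yielding about 80% of full reporter signal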
# STAT3 act 2 = counter-screen for STAT1 activators: human STAT3 activation; AID 1316; 46% of 1,200 active; activation (% of control), % at 5.7 µM; U3A cells STAT3-luciferase reporter, IL-6, luminescence; cells lack STAT1; 100 = IL-6 alone, no compound effect; shares compounds with STAT1 activator;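 active means activation above the solvent-only control well mean plus 3 SD, set per plate batch, cut at about 110% in these data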;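 further: higher means more STAT3 reporter activation so hits are non-selective activators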
# Hits are given with their value; . = inactive; / = no result shown. In the library only some 5.1% were active in any assay of this set; here they are far more common.
SMILES,STAT3 blocker,STAT1 activator,NF-kB neuron act,APP 5'UTR act,STAT3 act,STAT1 inh,STAT1 act conf,NFkB act,STAT3 act 2
COc1ccccc1C/C(N)=N/OC(=O)COc1cccc(C)c1C,.,.,.,.,.,.,/,/,/
COc1ccc(-c2nnc(N(C)C(=O)C3CCCO3)s2)cc1 (stereo not drawn),.,.,.,.,.,.,/,/,/
CCNC(=S)/N=C(\N)Nc1nc(C)c2cc(C)ccc2n1,.,182.2,.,.,.,.,178.8,141.1,125.2
CCCOC(=O)Nc1ccc(N2CCCCC2)cc1,.,154.5,5.09,.,.,.,176.9,.,.
Cc1oc(-c2ccc3ccccc3c2)nc1CN(C)C(C)c1ccncn1 (stereo not drawn),.,.,.,.,.,.,/,/,/
Cc1cc(C)n2ncc(C(=O)Nc3ccc4c(c3)OCO4)c2n1,.,.,.,.,.,.,/,/,/
N/C(=N\OC(=O)c1ccco1)c1ccccn1,.,.,.,.,.,.,/,/,/
O=C(O)c1ccc(-c2ccccc2Cl)o1,.,.,.,.,.,.,/,/,/
Cc1nc(N)sc1N=Nc1ccc(Br)cc1,.,158,7.2,.,.,.,214,162,123
Cc1cnc(NC(=O)COc2ccccc2)s1,.,166,4.3,168,.,.,179,.,.
C=CCOc1ccc(/C(O)=C2\C(=O)C(=O)N(CCCOC)C2c2ccncc2)cc1 (stereo not drawn),.,.,.,.,.,.,/,/,/
CCN(CC)C(=O)Nc1cnc2ccccc2c1,.,.,.,.,.,.,/,/,/
O=C(Nc1ccc(SC(F)F)cc1)c1ccccc1F,.,161,.,.,.,.,182,142,.
Clc1ccc(-c2csc(N3CCOCC3)n2)cc1,.,160,4.9,.,.,.,176,139,.
CCOC(=O)c1c(NC(=O)Cn2cnc([N+](=O)[O-])n2)sc2c1CCC(C)C2 (stereo not drawn),.,.,.,.,.,.,/,/,/
Cc1ccc(-c2csc(NC(=S)NC(=O)c3cccs3)n2)cc1,.,.,.,.,.,.,/,/,/
O=C(Cc1ccccc1F)Nc1ccc(SC(F)F)cc1,.,162,5.3,153,.,.,169,.,127
O=C(NC(=S)NC1CCSC1=O)c1ccccc1 (stereo not drawn),.,.,.,/,.,.,/,/,/
O=C(/C=C/c1ccc(Cl)cc1Cl)c1nc2ccccc2[nH]1,.,.,.,.,.,.,/,/,/
Cc1ccc(Nc2cc(-n3nc(C)cc3C)ncn2)c(C)c1,.,.,.,.,.,.,/,/,/
CN1CCN(C2=Cc3ccc(Cl)cc3Sc3ccc(F)cc32)CC1,.,.,.,.,.,.,/,/,/
CCN(CC)c1ccc(C=Nc2ccccc2)c(O)c1,.,.,.,.,.,.,/,/,/
COc1ncccc1-c1nnn(-c2ccc(Cl)c(Cl)c2)n1,/,158.3,3.97,.,/,.,163.9,.,.
Brc1ccc(-c2csc(N3CCOCC3)n2)cc1,.,151,3.4,.,.,.,190,137,.
Cc1ccc(OC(=O)c2ccc(C)c([N+](=O)[O-])c2)cn1,.,.,.,.,.,.,/,/,/
COc1ccc(NC(=O)Cc2c(Cl)cccc2Cl)cn1,.,.,.,.,.,.,/,/,/
COc1ccc(-c2ccnc3ncnn23)cc1,.,.,.,.,.,.,/,/,/
COc1ccc2nc3sc(C(=O)NCc4cccs4)c(N)c3cc2c1,.,182.6,.,140.1,.,.,222.3,136.2,.
COc1ccc(Nc2nc3ccccc3s2)cc1,.,158.6,7.25,164.4,.,.,223.5,143.2,.
N#Cc1c(/N=C/N2CCOCC2)sc2c1CCCCC2,.,155,4.9,.,.,.,194,.,126

# Screening data deposited in PubChem by several laboratories.
